In series [1] the test system is Superoxide dismutase [Cu-Zn] (Homo sapiens), P00441 [G94A]. The series is described as follows: Inhibition of SOD1 G93A mutant aggregation-induced cytotoxicity in rat PC12 cells assessed as cell viability incubated for 24 hrs and measured 72 hrs post compound dose by cytotoxicity protection assay. As to conditions: PC-12. Type of series: cell-based. The method in brief:
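PC12 cells expressing G93A SOD1-YFP fusion seeded 15000 cells/well, grown 24 h before dosing. 12-point dose response, top 32 μM, twofold dilutions. After 24 h, MG132 added (100 nM final). Viability measured 48 h later with Calcein-AM (1 μM final, 20 min, room temperature) fluorescence. EC50 derived from dose-response.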

Series [2] deals with Cerebral cortex neuron. The series is described as follows: Cytoprotection in rat Primary cortical neurons incubated for 24 hrs and measured 72 hrs post compound dose by cytotoxicity protection assay. Type of series: functional, cell-based. The method in brief:
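Primary cortical neurons from E18 Sprague-Dawley or Fischer 344 rat brain, dissociated with papain (2 mg/mL, 30 min, 37 °C), plated on poly-D-lysine at 20,000 cells/well, cultured 5 days (~90% neurons). Six-point dose response from 100 μM top, roughly one-third dilutions; 24 h pre-incubation, then MG132 100 nM. Viability read 48 h later by Calcein-AM (1 μM, 20 min, RT) fluorescence. Active = viability ≥5 SD above MG132 controls.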

A short description of series [3]: Intrinsic clearance in human microsomes at 5 uM incubated for 1 hr at 37 degC in presence of NADPH. Type of series: ADME, Microsome.
Series [4] can be described thus: Half life in human microsomes at 5 uM incubated for 1 hr at 37 degC in presence of NADPH. It counts as ADME, Microsome.
Series [5] in a line: Intrinsic clearance in human microsomes at 5 uM incubated for 1 hr at 37 degC in absence of NADPH. It counts as ADME, Microsome.
The nature of series [6]: Intrinsic clearance in mouse microsomes at 5 uM incubated for 1 hr at 37 degC in presence of NADPH. Type of series: ADME, Microsome.
Series [7] can be described thus: Half life in mouse microsomes at 5 uM incubated for 1 hr at 37 degC in presence of NADPH. It counts as ADME, Microsome.
Series [8] in a line: Aqueous solubility of the compound in PBS after 45 mins. It counts as physicochemical.
Series [9] is described as follows: Aqueous solubility of the compound in PBS after 16 hrs. Type of series: physicochemical.
Series [10] in a line: (§1) Apparent permeability from apical to basolateral side in human Caco2 cells. It counts as ADME, cell-based. As to conditions: Caco-2.
A short description of series [11]: (§2) Apparent permeability from basolateral to apical side in human Caco2 cells. It counts as ADME, cell-based. The conditions noted are these: Caco-2. Background: Passage across Caco-2 layers is used to estimate intestinal permeability.
Series [12] is described as follows: Efflux ratio of permeability from basolateral to apical side over apical to basolateral side in human Caco2 cells. The conditions noted are these: Caco-2. Type of series: ADME, cell-based.
The nature of series [13]: Drug metabolism in rat liver microsomes at 15 uM after 20 mins in presence of NADPH. Type of series: ADME, Microsome. As to conditions: read-out: Drug metabolism. The method in brief: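 Rat liver microsomes (1 mg/mL protein) in PBS pH 7.4 with NADPH-regenerating system (1.3 mM NADP+, 3.3 mM glucose-6-phosphate, 0.4 U/mL G6PDH, 3.3 mM MgCl2). Compound at 15 μM, 37 °C for 0 and 20 min. HPLC on C18 (acetonitrile/water 25/75, 0.1% TFA). Peak-area response ratio to internal standard, normalised to t = 0.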

For series [14], the system named is Liver microsomes. The series is described as follows: Drug metabolism in rat liver microsomes assessed as sulfoxide metabolite formation at 15 uM incubated for 5 to 60 mins in presence of NADPH by HPLC analysis. It counts as ADME, Microsome. The procedure, abridged: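 Substrate (15 μM) incubated at 37 °C with rat liver microsomes plus NADPH-regenerating system for 0–60 min. Reaction stopped with acetonitrile, chilled at −78 °C, centrifuged. Supernatant run on isocratic HPLC (acetonitrile/water 25/75, 0.1% TFA). Sulfoxide identified against synthetic sulfoxide and sulfone standards (10 μM) by retention time.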
(In general: Liver microsomes are vesicles of endoplasmic reticulum, rich in cytochrome P450 enzymes.)

Series [15] concerns Liver microsomes. The series is described as follows: Drug metabolism in rat liver microsomes assessed as sulfoxide metabolite formation at 5 uM incubated for 10 to 60 mins in presence of NADPH by HPLC analysis LC/MS/MS analysis. It counts as ADME, Microsome. The procedure, abridged:
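Duplicate incubations at 5 μM with or without rat liver microsomes, with and without NADPH, for 0, 10, 20, 40 and 60 min. Protein precipitated with acetonitrile containing internal standard. Supernatant analysed by LC/MS/MS (C18, acetonitrile-water gradient, ESI, MRM). Controls lacked microsomes or compound.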

Series [16] relates to Mus musculus. Briefly: Neuroprotective activity in SOD1 G93A mutant B6SJL mouse ALS model assessed as extension of life span at 16 mg/kg. It counts as functional.
The subject of series [17] is Mus musculus. The series is described as follows: Neuroprotective activity in SOD1 G93A mutant B6SJL mouse ALS model assessed as extension in life span at 22 mg/kg. Type of series: functional.
Series [18] concerns Caco-2. Described as §1. It counts as ADME, cell-based.
In series [19] the test system is Caco-2. The series is described as §2. Type of series: ADME, cell-based.

This note sets out measurements from ChEMBL document CHEMBL2163259, “ADME-guided design and synthesis of aryloxanyl pyrazolone derivatives to block mutant superoxide dismutase 1 (SOD1) cytotoxicity and protein aggregation: potential application for the treatment of amyotrophic lateral sclerosis” (J Med Chem, 2012).

≈ marks a conversion by molar mass, not a printed value. Calls of active or inactive are those of the source.

Usually CLint scaled stands for the rate of metabolic loss divided by the concentration. By half-life is commonly meant the time needed for the level to fall by half in the phase considered. For orientation: solubility means the dissolved amount per volume that the medium holds. Higher therefore signals much dissolved substance. As usually defined, the Papp A→B is the apparent permeability from the apical to the basolateral side of a cell layer. The term Papp B→A denotes the apparent permeability from the basolateral to the apical side of a cell layer. A word on the efflux ratio: it is the permeability from basolateral to apical divided by that in the opposite direction, in the common usage. As usually defined, the Papp is the rate of passage across a membrane or cell layer, normalised by area and donor concentration.

Superoxide dismutase [Cu-Zn] (Homo sapiens), P00441 [G94A], sequence (P00441 whole entry G94A, the tested form may be a part): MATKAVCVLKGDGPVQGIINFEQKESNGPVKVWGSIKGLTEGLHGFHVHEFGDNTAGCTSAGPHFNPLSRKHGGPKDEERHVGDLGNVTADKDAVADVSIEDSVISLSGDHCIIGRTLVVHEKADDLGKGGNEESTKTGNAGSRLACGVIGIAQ

On to `O=c1cc(C[S+]([O-])c2ccc(Cl)cc2)[nH][nH]1` (stereo not drawn), for which the Activity in series [1] is 35%.

As for `O=c1cc(COc2cccc(-c3ccccc3)c2)[nH][nH]1`, in series [1], the Activity amounted to 100%.

As for `O=c1cc(COc2cc(-c3ccccc3)cc(-c3ccccc3)c2)[nH][nH]1`, the Activity in series [1] amounted to 100%.

`Cc1cc(S(=O)(=O)Cc2cc(=O)[nH][nH]2)c(C)cc1Cl`: the Activity in series [1] was 100%.

As to `O=c1cc(CSc2c(Cl)cccc2Cl)[nH][nH]1`, in [1], the Activity was 100%. Moreover, in series [2], the result was Active.

Turning to `O=c1cc(COc2cc(Br)cc(Br)c2)[nH][nH]1`, the Activity in [1] worked out at 100%.

Take `Cc1cc([S+]([O-])Cc2cc(=O)[nH][nH]2)c(C)cc1Cl` (stereo not drawn): in series [1], the Activity stood at 100%.

For the compound `CCc1cccc(OCc2cc(=O)[nH][nH]2)c1`, the Activity in series [1] is 100%.

As to `CC(C)(C)c1cccc(OCc2cc(=O)[nH][nH]2)c1`, the Activity in [1] came out at 100%.

For the compound `O=c1cc(COc2cc(C(F)(F)F)cc(C(F)(F)F)c2)[nH][nH]1`, the Activity in series [1] amounted to 100%.

On to `O=c1cc(CS(=O)(=O)c2cc(Cl)cc(Cl)c2)[nH][nH]1`, for which the Activity in [1] was 100%. Besides, the CLint scaled at 5 µM in series [3] was determined as 4.5 mL/min/kg; in series [5], 1.3 mL/min/kg; in [6] it was 15.3 mL/min/kg. Further, the half-life at 5 µM in [4] and in series [7] was more than 1 h throughout. The same compound came in with a solubility at 0.75 h in series [8] (PBS) not below 500 µM. This compound also displayed a solubility at 16 h in series [9] (PBS) not below 500 µM. Also, the Papp A→B in series [10] was 27 ×10⁻⁶ cm/s. In addition, the Papp B→A in series [11] was 4.4 ×10⁻⁶ cm/s. Moreover, in [12], the efflux ratio is 0.2. Moreover, the result in [2] was Active.

For `Cc1cc(-c2ccccc2)nnc1NCCN1CCOCC1` [MINAPRINE], the metabolised at 20 min, 15 µM in [13] came out at 41%.

`O=c1cc(CS(=O)(=O)c2ccc(Cl)cc2)[nH][nH]1`: the Activity in series [1] stood at 100%.

As for `O=c1cc(CSc2cc(Cl)cc(Cl)c2)[nH][nH]1`, the Activity in series [1] was 100%.

For the compound `O=c1cc(CSc2ccc(Cl)cc2)[nH][nH]1`, the Activity in series [1] worked out at 100%. In addition, the metabolised at 20 min, 15 µM in series [13] was found to be 88%. The Drug metabolism entry in [14] and in series [15] was “Active” throughout.

Regarding `Nc1nc2ccc(OC(F)(F)F)cc2s1` [RILUZOLE], the Activity in series [16] turned out to be 7.5%; in [17], 11%.

In the case of `O=c1cc(COc2cc(F)cc(F)c2)[nH][nH]1`, the Activity in series [1] was determined as 100%.

With `O=c1cc(COc2cccc(Br)c2)[nH][nH]1`, in series [1], the Activity turned out to be 100%.

With `O=c1cc(COc2ccc(Cl)cc2)[nH][nH]1`, in [1], the Activity amounted to 100%. For the same compound, the t1/2 stood at 2.32 h in [4] (1 h, 5 µM) and 2.38 h in series [7] (1 h, 5 µM). The solubility in series [8] (buffer, 0.75 h) stood at 250 µM (≈ 56.2 µg/mL); in series [9] (buffer, 16 h), 250 µM (≈ 56.2 µg/mL). The figures for the Papp in series [18] and in series [19] were 43 ×10⁻⁶ cm/s and 28 ×10⁻⁶ cm/s, respectively. In addition, the efflux ratio in series [12] worked out at 0.6.

For `CCc1ccc(OCc2cc(=O)[nH][nH]2)cc1`, the Activity in series [1] amounted to 100%.
